From the EternaBench riboswitch data

System: MS2 coat protein
Assay: apparent Kd, MS2 coat protein; higher = weaker binding; RNA-MaP array
How it was run: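 In Tris-HCl pH 7.5 buffer with KCl, MgCl2, BSA, DTT, tRNA and Tween20, with or without input ligand, fluorescently labeled MS2 coat protein at 1.5 nM to 3 μM was incubated at room temperature with designed RNAs. The RNAs had been transcribed on an Illumina sequencing chip from sequenced DNA templates, and incubation ran 0.8–1.5 h at the lowest to 10–20 min at the highest concentrations. Apparent Kd is the median of binding-curve fits for individual clusters. Designs measured on fewer than 10 clusters were excluded.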

[1] = designed as: OFF switch for flavin mononucleotide, no ligand
[2] = ligand present: flavin mononucleotide, designed as: OFF switch for flavin mononucleotide
[3] = designed as: ON switch for flavin mononucleotide, no ligand
[4] = ligand present: flavin mononucleotide, designed as: ON switch for flavin mononucleotide
[5] = designed as: OFF switch for tryptophan, no ligand

CCAAAAUCGAAGAAGGCUAUGCGUACCAAUCUUAGAGGAUAUUCGACCUUAGCUAACAUGAGGAUCACCCAUGUGGGAAACACG
apparent Kd [1]: 0.028 µM | apparent Kd [2]: 0.0195 µM

CCAGUUACCAGAGGAUAUGAUUCCAGAGUUAAGGGUAUUCACAUGAGGAUCACCCAUGUGCUCCUUCAGAAGGCUGAUAACCCG
apparent Kd [1]: 0.0398 µM | apparent Kd [2]: 0.0494 µM

GUACUGUACAAGAAGGUUGAUUUGCAUCAAGAUCCGAUUUACAUGAGGAUCACCCAUGUUUUAUCAAAGGAUAUUGGUACAACG
apparent Kd [1]: 0.011 µM | apparent Kd [2]: 0.0668 µM

CUAAGCUCGGACAAGGAUAUUAAUUACUAGACAUGAGGAUCACCCAUGUCAACAGACUGGAGGAUUAAGAAGGUGAUUGAAAACCC
apparent Kd [3]: 0.0218 µM | apparent Kd [4]: 0.0194 µM

UACCAUAGACCAGUUAGCGACACAUGAGGAUCACCCAUGUAGAGAAGGUGCUCUAUCUUAAGACGCAAGGAUAUCUGCAUUAUA
apparent Kd [1]: 0.0203 µM | apparent Kd [2]: 0.0219 µM

AAUACACUUGAGAAGGCCCAAACAUGAGGAUCACCCAUGUGACAUGUAAUCGCCGCGAAUGGAAGGGAGGAUAUCAGAAUCCAC
apparent Kd [3]: 0.0162 µM | apparent Kd [4]: 0.0175 µM

UAGGACAUCCAGAAGGUAACCCAAUGAUAUAACACAUGAGGAUCACCCAUGUUGAAUCAGAGACUUAAGGAUAUGGUUGAUCUU
apparent Kd [3]: 0.0231 µM | apparent Kd [4]: 0.0135 µM

AUCGCGACAGGAUAUACAUGAGGAUCACCCAUGUUGAUGAGCGAGCAUCGGACUGAGAGUAGAAGGGUCGGCUC
apparent Kd [1]: 0.00926 µM | apparent Kd [2]: 0.00904 µM

UAUAAACAGCCUGGUUACUCGUCGCGCUUGCGAGGACCGGUACGGCCGCCACUCGACCCAUCACAUGAGGAUCACCCAUGUCCCA
apparent Kd [5]: 0.0317 µM

CUGAACUAAGGAUAUACGGCCCUCAAUUAUAAUUCUGUGAAACAUGAGGAUCACCCAUGUAGAAGGUAGUCGAC
apparent Kd [1]: 0.0141 µM | apparent Kd [2]: 0.0181 µM

CUACCUACAGGAUAUACAUGAGGAUCACCCAUGUUUCAACGUGGAACAGGUUGAACAUGUAGAAGGGAAUCGUU
apparent Kd [1]: 0.0204 µM | apparent Kd [2]: 0.0172 µM

GUAUUACAUGAGGAUCACCCAUGUGCGCCGCGUCAAGGAUAUGUAUCGUACGUGUAGUAAACAGAAGGUGACGGAU
apparent Kd [3]: 0.17 µM | apparent Kd [4]: 0.0712 µM

AUCCGUGCAGCAAAUGGAGUGACAUGAGGAUCACCCAUGUAUGAGGAUAUGGCUCCGCCAGGGUACCAGAAGGCAUAAGGGAGG
apparent Kd [3]: 0.908 µM | apparent Kd [4]: 0.627 µM

CGGUGGUGAGGAUAUCAAAUGUGGAAGGAGAAGACACCCAGUGAGAAGGCACAUGAGGAUCACCCAUGUACAGC
apparent Kd [1]: 0.0107 µM | apparent Kd [2]: 0.006 µM

AUUGUGAUAGCAGGAUAUUGUAUUGGUACAUGAGGAUCACCCAUGUUAAAAUCCUCUUGAUUUAGCAAGAAGGGCUCCAUGGCA
apparent Kd [1]: 0.0218 µM | apparent Kd [2]: 0.0183 µM

AUAUGAGGAGUGAGGAUAUGAAUCUAACAGAAUAAUCAGAAGGCACAUGAGGAUCACCCAUGUAAAUAUAUGGU
apparent Kd [1]: 0.0106 µM | apparent Kd [2]: 0.0115 µM

UAAAACGGAUCAGGAUAUGUGAAACUGAGUGCGUGAACACUCGCCUACAUGAGGAUCACCCAUGUACAGAAGGGAACUACUACA
apparent Kd [3]: 0.0164 µM | apparent Kd [4]: 0.0139 µM

GCCAUAAAAGAGAAGGGCGGCCACCUACGAACCGCAGGAUAUCUUUGCUUUCCUCGGACAUGAGGAUCACCCAUGUGGCCAAUA
apparent Kd [1]: 0.0973 µM | apparent Kd [2]: 0.16 µM

GAAAUCAGAGGAUAUCAGUCAUGUCACAUGAGGAUCACCCAUGUUUGUGUUUUGGUAGAUUGAGAAGGCUGCGACC
apparent Kd [1]: 0.0166 µM | apparent Kd [2]: 0.00966 µM

CUCCUGGAAGGAUAUGUGUUUCAGGACAUGAGGAUCACCCAUGUAGAACCUCUCUCCCGCACAGAAGGUCCAUUGU
apparent Kd [1]: 0.0743 µM | apparent Kd [2]: 0.247 µM

CUUGAACCAUCACAUGAGGAUCACCCAUGUAGACUAUAAACUGAGGAUAUCACAGCGAGCAGUCAUGAGAAGGCAGAAUGACGG
apparent Kd [3]: 0.0153 µM | apparent Kd [4]: 0.0136 µM

UGAUGAUGACAGGAUAUUAGCGUAAUGAAACUUUAAGAAGGGUCGACAUGAGGAUCACCCAUGUAUGAUCUCGA
apparent Kd [1]: 0.0055 µM | apparent Kd [2]: 0.00538 µM

GAAAAGGACAAAGGAUAUGGGUAGGCAAUCAAUCCAGAAGGUAGACCAGGCAACCUAAACAAACAUGAGGAUCACCCAUGUUAG
apparent Kd [3]: 0.0166 µM | apparent Kd [4]: 0.0143 µM

GAGUCGCGAGGAUAUGGAAUGGACUACAUGAGGAUCACCCAUGUCCUUUCCCUUGUUUGUCCAGAAGGCGCCAUCC
apparent Kd [1]: 0.027 µM | apparent Kd [2]: 0.0244 µM

ACACAUAAUCUCGGACAUGAGGAUCACCCAUGUGUCACAAUCAGAAGGCACACUUGACAAGGGAGUGAGGAUAUGAAUACAUUA
apparent Kd [1]: 0.124 µM | apparent Kd [2]: 0.0327 µM

UACCGACAUGAGGAUCACCCAUGUACUGCGCUUGGAGGAUAUCGGCUUGAUUUUGCGCGUCGAGAAGGCCAACCUA
apparent Kd [3]: 0.0122 µM | apparent Kd [4]: 0.0102 µM

CAGGAGCUAGAGAAGGAGGUUACGCCCACGGACCUAGGAUAUCUGUUCUGAGUUACAUGAGGAUCACCCAUGUGUCCGCGGUGG
apparent Kd [1]: 0.0539 µM | apparent Kd [2]: 0.033 µM

GUCAUGUCAGGAUAUCGUUCGGAGUGCGAUUCCCUCUGCCGCGAGAAGGGACAUGAGGAUCACCCAUGUUCGAA
apparent Kd [1]: 0.0168 µM | apparent Kd [2]: 0.0437 µM

GCCGACCUCACAUGAGGAUCACCCAUGUGCCGGAAACUACUGAGAAGGGCUCUAAUUCCAGGCGAGCAGGAUAUCAUAAAAUAG
apparent Kd [3]: 0.0174 µM | apparent Kd [4]: 0.00878 µM

UCGAGUACGGUGAGGAUAUCAUGAGGAUUACUACAAGAGAAGGCACAUGAGGAUCACCCAUGUGGCGACCAUUC
apparent Kd [1]: 0.00628 µM | apparent Kd [2]: 0.00632 µM

GCGAACGGACCGUUGCCUUCCUGUGUGCGGCGAGGACCGGUACGGCCGCCACUCGACUGCGUACAUGAGGAUCACCCAUGUUAGA
apparent Kd [5]: 0.0265 µM | apparent Kd (ligand present: tryptophan, designed as: OFF switch for tryptophan): 0.0663 µM

AGUUACAAUGUCAGGAUAUUGCUCCCACGACGGAACAAGAAGGGACAUGAGGAUCACCCAUGUUAGUCUUCGUC
apparent Kd [1]: 0.00496 µM | apparent Kd [2]: 0.00598 µM

AACCGGCAAGGAUAUACAUGAGGAUCACCCAUGUACGACGCGCUGGCUACGUUUUUAUGUAGAAGGUGCCGACC
apparent Kd [1]: 0.00619 µM | apparent Kd [2]: 0.00626 µM

GGACAACAUGAGGAUCACCCAUGUCCUGAUACCAGUCAGCGCAGUGACCCUUGGCAGCAGACGGAUACGAAAUAACUGAGAGAUA
apparent Kd (designed as: ON switch for theophylline, no ligand): 0.0406 µM | apparent Kd (ligand present: theophylline, designed as: ON switch for theophylline): 0.0421 µM

CUAAUGGAAGGAUAUACAUGAGGAUCACCCAUGUUUAAGUGAUUAGCGAAUUGUCAACGUAGAAGGUCCAAUUA
apparent Kd [1]: 0.0426 µM | apparent Kd [2]: 0.0843 µM

UUCCUCAGCAGGGUAACAUGAGGAUCACCCAUGUCGGAGAGCGAGGAUAUCUCGUGAAGCUCAUAAGAGAAGGCGCACAACUAG
apparent Kd [1]: 0.0182 µM | apparent Kd [2]: 0.0172 µM

UCUUUAAGCACAGGAUAUUGGUACAUGAGGAUCACCCAUGUGGAUCGUACUACCUCUCCACCGGACAAGAAGGGUGCGCCUACG
apparent Kd [3]: 0.172 µM | apparent Kd [4]: 0.125 µM

AUGUGUAUUGAAGGAUAUGAAGCCGGCAUAAAAUCAGAAGGUCAACUAAUUACACAUGAGGAUCACCCAUGUGAUGACAUGCUU
apparent Kd [1]: 0.0172 µM | apparent Kd [2]: 0.0248 µM

UGUAACACAGGAUAUACAUAGGCCAGCCACUGACUCAGGUCACAUGAGGAUCACCCAUGUAGAAGGGUGCUGAA
apparent Kd [1]: 0.116 µM | apparent Kd [2]: 0.0841 µM

CGGACCUGAGAGAAGGGCAGCCGACAUGAGGAUCACCCAUGUAAUCGAGGACCAUCCUCAUUUUUGCAGGAUAUCUAUUGUUAU
apparent Kd [1]: 0.0353 µM | apparent Kd [2]: 0.0373 µM

AUGUAGUCGGUAGGAUAUACGAGUCUGAUAACAGUAGAAGGACCGAGUACGGCUCCGCAGUACAUGAGGAUCACCCAUGUGAUC
apparent Kd [3]: 0.533 µM | apparent Kd [4]: 0.286 µM

ACUAUACAUGAGGAUCACCCAUGUGGUCACAUAUGAGGAUAUAUGCGGCUGUCCCGGUCAAUAGAAGGCAUAUUUA
apparent Kd [3]: 0.052 µM | apparent Kd [4]: 0.0535 µM
